Assay results as given in ChEMBL document CHEMBL2029338, “Synthesis, biological evaluation, and molecular docking studies of benzyl, alkyl and glycosyl [2-(arylamino)-4,4-dimethyl-6-oxo-cyclohex-1-ene]carbodithioates, as potential immunomodulatory and immunosuppressive agents” (Bioorg Med Chem, 2012).
In brackets after ≈: the same amount, converted by molar mass.

Experiments:
J774.2 [1] = assay: Antiinflammatory activity in lipopolysaccharide-induced mouse J774.2 cells assessed as inhibition of nitric oxide production at 25 ug/mL after 24 hrs by Griess method; assay type: functional; conditions: J774.2, 24 h
Summary of the method: (§1)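 J774.2 mouse macrophages grown in DMEM with 10% FBS, seeded at 10⁶ cells/mL. NOS-2 induced with E. coli LPS; compounds at 25 µg/mL added right after LPS, 37 °C, 5% CO₂. Supernatant taken at 24 h and nitrite read by Griess reagent (sulfanilamide, then naphthylethylenediamine in 2.5% phosphoric acid), 10 min at 23 °C, A550. Quantified against a sodium nitrite standard curve; mean ± SD of duplicate readings.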

[2] = (§2) Antiinflammatory activity in human whole blood phagocytes assessed as inhibition of respiratory burst measuring ROS after 30 mins by luminol-enhanced chemiluminescence assay; assay type: functional, cell-based; conditions: 0.5 h
Summary of the method: (§3)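 Luminol-enhanced chemiluminescence of whole blood phagocytes. Compounds at 1.0, 10 and 100 µg/mL in HBSS⁺⁺ (with Ca²⁺/Mg²⁺) were incubated with whole blood diluted 1:50 for 30 min at 37 °C. Luminol and serum-opsonized zymosan (S. cerevisiae) were then added. ROS kinetics were monitored by luminometer for 50 min in repeated scan mode, with positive, negative and blank controls.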

PBMC [3] = assay: Immunosuppressive activity against human PBMC assessed as inhibition of PHA/PMA-induced IL2 production after 18 hrs by ELISA
THP-1 [4] = assay: Antiinflammatory activity in PMA-stimulated human THP1 cells assessed as inhibition of LPS-induced IL-1beta production at 25 ug/mL after 18 hrs; assay type: functional; conditions: THP-1, 18 h
Summary of the method: (§4)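 THP-1 cells plated at 2.5 × 10⁵ cells/mL and differentiated to macrophage-like cells with PMA (20 ng/mL final) for 24 h at 37 °C, 5% CO₂. Then stimulated with LPS (50 ng/mL final) and treated with test compounds. TNF-α was measured in supernatant at 4 h and IL-1β at 18 h by DuoSet ELISA.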

PBMC [5] = assay: Immunosuppressive activity in human PBMC assessed as inhibition of PHA-induced cell proliferation after 72 hrs by [methyl-3H]thymidine incorporation assay; assay type: functional, cell-based
Summary of the method: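 Human PBMCs from healthy donor venous blood, isolated by density separation and cultured in RPMI-1640 with 10% FBS. Stimulated with PHA in the presence of increasing compound concentrations for 72 h at 37 °C, 5% CO₂. [methyl-³H]thymidine 0.5 µCi/well added for a further 18 h, then harvested and counted by liquid scintillation. Expressed as % of stimulated control, mean ± SD of triplicates; IC50 derived.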

THP-1 [6] = assay: Antiinflammatory activity in PMA-stimulated human THP1 cells assessed as inhibition of LPS-induced TNFalpha production at 25 ug/mL after 4 hrs; assay type: functional; conditions: THP-1, 4 h; summary of the method: as §4
3T3-L1 = assay: Cytotoxicity against mouse 3T3L1 cells after 48 hrs by MTT assay; assay type: cell-based; conditions: 3T3-L1, 48 h
Summary of the method: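 3T3-L1 mouse embryo fibroblasts in DMEM with 10% FBS. Plated at 6 × 10⁴ cells/mL for 24 h at 37 °C, 5% CO₂, then exposed to compounds (up to 20 µg/mL) in triplicate for 48 h. Viability by MTT 0.5 mg/mL for 4 h, DMSO solubilization, absorbance at 540 nm; mean ± SD of triplicates.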

J774.2 [7] = assay: Antiinflammatory activity in lipopolysaccharide-induced mouse J774.2 cells assessed as inhibition of nitric oxide production after 24 hrs by Griess method; assay type: functional, cell-based; conditions: J774.2, 24 h; summary of the method: as §1
CC-1 = assay: Cytotoxicity against Wistar rat CC1 cells after 48 hrs by MTT assay; assay type: cell-based; conditions: CC-1, 48 h
Summary of the method: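 Plated at 6 × 10⁴ cells/mL for 24 h at 37 °C, 5% CO₂, then exposed to compounds (up to 20 µg/mL) in triplicate for 48 h. MTT 0.5 mg/mL for 4 h, formazan dissolved in DMSO, A540; mean ± SD of triplicates.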

Homo sapiens = species on record: Homo sapiens; assay: as §2; assay type: functional, cell-based; summary of the method: as §3

Compound | IC50 [2] [µg/mL] | IC50 (J774.2 [7]) [µM] | inhibition at 25 µg/mL (J774.2 [1]) [%] | IC50 (PBMC [3]) [µg/mL] | inhibition at 25 µg/mL (THP-1 [4]) [%] | IC50 (PBMC [5]) [µg/mL] | inhibition at 25 µg/mL (THP-1 [6]) [%] | IC50 (3T3-L1) [µg/mL] | inhibition (PBMC [3]) | IC50 (CC-1) [µg/mL] | inhibition (PBMC [5]) | inhibition (Homo sapiens)
CCCCCCCCCCCSC(=S)C1=C(Nc2ccc(Cl)cc2)CC(C)(C)CC1=O | > 100 | – | 16.5 | > 20 | -15.8 | > 50 | -56.6 | – | – | – | – | –
CC(=O)OC[C@H]1O[C@@H](SC(=S)C2=C(Nc3ccc(Br)cc3)CC(C)(C)CC2=O)[C@H](OC(C)=O)[C@@H](OC(C)=O)[C@@H]1OC(C)=O | > 100 | 7.7 | 68.4 | 3.4 (≈ 4.85 µM) | 59.2 | 8.8 (≈ 12.6 µM) | 58.7 | > 20 | Dose-dependent effect | 19.8 (≈ 28.3 µM) | Dose-dependent effect | –
CC(C)=NNC1=C2C(=S)NN=C2CC(C)(C)C1 | – | 36.4 | – | 14.7 (≈ 58.7 µM) | – | 13.2 (≈ 52.7 µM) | – | – | Dose-dependent effect | – | Dose-dependent effect | Dose-dependent effect
CC1(C)CC(=O)C=C(Nc2ccc(Br)cc2)C1 | > 100 | 49.1 | 62.7 | > 20 | -26.8 | > 50 | -31.4 | – | – | – | – | –
CC(=O)OC[C@H]1O[C@@H](SC(=S)C2=C(Nc3ccc(Cl)cc3)CC(C)(C)CC2=O)[C@H](OC(C)=O)[C@@H](OC(C)=O)[C@@H]1OC(C)=O | 90 | 44.3 | 77.3 | 3.5 (≈ 5.33 µM) | 46.8 | 9.9 (≈ 15.1 µM) | 83.8 | > 20 | Dose-dependent effect | > 20 | Dose-dependent effect | –
CCCCSC(=S)C1=C(Nc2ccc(Cl)cc2)CC(C)(C)CC1=O | > 100 | – | 23.6 | > 20 | -92.9 | > 50 | 10.5 | – | – | – | – | –
CC(=O)OC[C@H]1O[C@@H](SC(=S)C2=C(Nc3ccc(Cl)cc3Cl)CC(C)(C)CC2=O)[C@H](OC(C)=O)[C@@H](OC(C)=O)[C@H]1OC(C)=O | 5.94 | – | 66.8 | 2.1 (≈ 3.04 µM) | 86 | 3.9 (≈ 5.65 µM) | 83.8 | > 20 | – | > 20 | – | –
CCCCSC(=S)C1=C(Nc2ccc(Br)cc2)CC(C)(C)CC1=O | > 100 | – | 18.9 | > 20 | – | > 50 | -31.4 | – | – | – | – | –
CC(=O)OC[C@H]1O[C@@H](SC(=S)C2=C(Nc3ccc(Cl)cc3Cl)CC(C)(C)CC2=O)[C@H](OC(C)=O)[C@@H](OC(C)=O)[C@@H]1OC(C)=O | > 100 | 16.1 | 57.2 | > 20 | – | 15.8 (≈ 22.9 µM) | -48.2 | – | – | – | – | –
CC1(C)CC(=O)C(C(=S)SCc2ccccc2)=C(Nc2ccc(Br)cc2)C1 | > 100 | – | 38.5 | > 20 | -158 | > 50 | -50.3 | – | – | – | – | –
CCCCCCCCCCCSC(=S)C1=C(Nc2ccc(Br)cc2)CC(C)(C)CC1=O | > 100 | – | 32.1 | > 20 | -22.7 | > 50 | -58.7 | – | – | – | – | –
CC1(C)CC(=O)C=C(Nc2ccc(Cl)cc2)C1 | > 100 | 63.8 | 62.4 | > 20 | 17.2 | 15 (≈ 60.1 µM) | -4.3 | – | – | – | – | –
CC1(C)CC(=O)C(C(=S)SCc2ccccc2)=C(Nc2ccc(Cl)cc2)C1 | > 100 | – | 10.4 | > 20 | 13.1 | > 50 | -21 | – | – | – | – | –
CC1(C)CC(=O)C=C(Nc2ccc(Cl)cc2Cl)C1 | > 100 | – | 42.1 | > 20 | 38.5 | 17.6 (≈ 61.9 µM) | 6.3 | – | – | – | – | –

The next lines start with results.

IC50 [2] [µg/mL] | IC50 (J774.2 [7]) [µM] | Compound | inhibition at 25 µg/mL (J774.2 [1]) [%] | IC50 (PBMC [3]) [µg/mL] | inhibition at 25 µg/mL (THP-1 [4]) [%] | IC50 (PBMC [5]) [µg/mL] | inhibition at 25 µg/mL (THP-1 [6]) [%] | IC50 (3T3-L1) [µg/mL] | inhibition (PBMC [3]) | IC50 (CC-1) [µg/mL] | inhibition (PBMC [5]) | inhibition (Homo sapiens)
> 100 | – | CCCCSC(=S)C1=C(Nc2ccc(Cl)cc2Cl)CC(C)(C)CC1=O | 35.2 | > 20 | -22 | > 50 | -14.7 | – | – | – | – | –
> 100 | – | CC1(C)CC(=O)C(C(=S)SCc2ccccc2)=C(Nc2ccc(Cl)cc2Cl)C1 | 39.5 | > 20 | -119 | > 50 | -50.3 | – | – | – | – | –
> 100 | – | CCCCCCCCCCCSC(=S)C1=C(Nc2ccc(Cl)cc2Cl)CC(C)(C)CC1=O | 39.7 | > 20 | 30.3 | > 50 | 29.3 | – | – | – | – | –
> 100 | – | CC1(C)CC(=O)C(C(=S)SCCO)=C(Nc2ccc(Br)cc2)C1 | 37 | > 20 | 5.5 | 8.3 (≈ 20 µM) | -33.5 | – | Dose-dependent effect | – | Dose-dependent effect | –
> 100 | – | CC1(C)CC(=O)C(C(=S)SCCO)=C(Nc2ccc(Cl)cc2)C1 | 43.3 | > 20 | 48.1 | 21 (≈ 56.8 µM) | 0 | – | – | – | – | –
> 100 | – | CC1(C)CC(=O)C(C(=S)SCCO)=C(Nc2ccc(Cl)cc2Cl)C1 | 44.8 | > 20 | 16.5 | > 50 | -50.3 | – | – | – | – | –
